High-throughput results as filed in PubChem BioAssay.
HCT116 PTEN-null – suppresses growth of cells with PTEN deletion; viability, % at 10 µM; 1.2% of 140,000 active; HCT116 PTEN-null viability, CellTiter-Glo, 60 h; stronger effect = lower value;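 active = viability at or below a set limit, 4 SD under the median of all tested compounds, cut at about 3.7% in these data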;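 also: PTEN knockout HCT116 line with beta catenin targeted HCT116 as companion control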
TNAP act hiacc – TNAP (human) activation, high acceptor; P05186; activation factor at 20 µM; purified TNAP, CDP-star luminescence, 1 M DEA, 30 min; stronger effect = higher value; 0 = EDTA background, 1 = DMSO-only activity; 200,000 tested, under 10 active;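 active = activation factor at least 2 at 20 µM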
Target sequence (P05186 whole entry, looked up): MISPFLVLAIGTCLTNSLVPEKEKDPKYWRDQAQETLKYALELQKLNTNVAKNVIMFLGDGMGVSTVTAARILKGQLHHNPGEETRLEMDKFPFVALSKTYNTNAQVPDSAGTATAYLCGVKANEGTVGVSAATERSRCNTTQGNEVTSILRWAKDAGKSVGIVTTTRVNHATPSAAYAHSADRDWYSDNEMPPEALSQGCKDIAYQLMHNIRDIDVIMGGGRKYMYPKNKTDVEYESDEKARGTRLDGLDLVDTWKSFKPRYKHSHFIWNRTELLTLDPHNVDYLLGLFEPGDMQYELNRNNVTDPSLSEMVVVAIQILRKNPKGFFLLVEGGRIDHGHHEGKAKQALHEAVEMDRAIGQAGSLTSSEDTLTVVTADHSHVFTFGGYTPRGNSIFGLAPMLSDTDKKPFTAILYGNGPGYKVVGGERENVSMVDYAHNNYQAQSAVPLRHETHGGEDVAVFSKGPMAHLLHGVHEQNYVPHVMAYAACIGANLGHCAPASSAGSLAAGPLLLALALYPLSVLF
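Measured by: Luminescent substrate turnover signal | Test system: Human TNAP | Input: TNAP 1/800 final | Dosing: 20 µM single point | Schedule: 30 min, room temperature | Controls: EDTA wells as negative control, DMSO wells as positive control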
bCat KO growth – beta-catenin-lacking colon tumor cell growth suppression; HCT116 beta-catenin knockout viability, CellTiter-Glo, 60 h; stronger effect = lower value; viability, % at 10 µM; 1.5% of 140,000 active;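 active = viability at or under a set limit, the compound median less 4 SD, cut at about 6% in these data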;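 also: 0% = Hyamine 1622 control at 20 µM and 100% = untreated cell control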
TNAP inh noacc – inhibitors of human TNAP without phosphate acceptor | P05186 | purified TNAP, CDP-star luminescence, 30 min | inhibition, % at 20 µM | 0.26% of 200,000 active;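 active = tissue-nonspecific alkaline phosphatase inhibition above about 50% at 20 µM in the single-dose screen, limit read from the data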;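 also: 0% = DMSO negative control and 100% = EDTA positive control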
Lmaj promast – Leishmania major promastigote growth inhibition; Leishmania major promastigotes, resazurin fluorescence viability; inhibition, % at 10 µM; 9% of 200,000 active; AID 1063; in the data active = inhibition above about 50%;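 also: promastigotes grown with compound for 44 hours at 28 °C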
TNAP inh hi DEA – blocks human TNAP under high phosphate acceptor concentration | purified TNAP, CDP-star luminescence, 1 M DEA | AID 1135 | inhibition, % at 20 µM | 0.03% of 200,000 active | P05186;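 active = over 50% inhibition of tissue-nonspecific alkaline phosphatase at 20 µM in the single-dose screen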;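 also: plate controls were DMSO wells for no effect and EDTA-quenched wells as full inhibition for full effect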
Active calls of the source: *; nt = not tested or not shown. Only some compounds are listed: those with a hit (about 9.6% of all), similar ones and a draw of the others.

SMILES	HCT116 PTEN-null	TNAP act hiacc	bCat KO growth	TNAP inh noacc	Lmaj promast	TNAP inh hi DEA
C=CCOc1ccc(Br)cc1/C=N/O	83	1.1	77	-14	6	-7
COc1cccc(OCCOCCN(C)CCO)c1	104	1	105	-5	-2	-4
Brc1ccccc1CN1CCC(N2CCCCC2)CC1	80	1	75	-5	100*	-2
Nc1nc2ncc(-c3ccsc3)c(N)n2n1	nt	1.1	nt	-57	2	-5
O=C(Nc1ccc2c(c1)OCO2)C1CCN(S(=O)(=O)c2cccs2)CC1	76	1	81	3	10	0
Cc1cc2oc(=O)cc(CN3CCCc4ccccc43)c2cc1C	71	1	79	-10	99*	-2
NNC(=O)c1sc2cc(C(F)(F)F)cnc2c1-c1ccccn1	nt	1.1	nt	-7	-1	-7
CC(C)CNC1=C(C(=S)Nc2ccccc2)C(=O)CC(C)(C)C1	72	1	78	-7	7	-5
COC(=O)c1cc2sccc2n1Cc1nc(-c2cccc(Cl)c2)oc1C	87	1	85	-2	64*	-2
O=C(Nc1ccc(N2CCOCC2)c(Cl)c1)c1ccc([N+](=O)[O-])o1	nt	1	nt	0	100*	1
CCOC(=O)C1=c2/c(=C/c3ccncc3)c(N)c(C(=O)OC)n2C(=O)C(c2ccncc2)S1 (stereo unspecified)	nt	1.1	nt	-9	56*	-6
Cc1cc(C)cc(-c2nc(-c3ccncc3)no2)c1	88	1	96	4	-3	-4
Cc1ccccc1OCc1nc2ccccc2c(=O)n1/N=C/c1cn[nH]c1-c1ccc(Br)cc1	2.7*	1	19	-15	5	2
COCc1ccc(O)c2ncccc12	2.1*	1	2.2*	-7	100*	-3
COc1ccc(N(CC(O)Cn2cnc3ccccc32)S(=O)(=O)c2ccc(C)cc2)cc1 (stereo unspecified)	91	1	89	-14	4	-4
CC(C)(C)OC(=O)N/N=C\c1ccc([N+](=O)[O-])s1	nt	1	nt	-4	80*	0
CSc1ccc(CN2CCN(Cc3ccccc3)C(CCO)C2)cc1 (stereo unspecified)	nt	1.1	nt	-10	74*	-9
O=C(N/N=C\C=C\c1ccc2c(c1)OCO2)C1COc2ccccc2O1 (stereo unspecified)	93	1	89	2	65*	1
CCOC(=O)Cc1cc(=O)n2[nH]c(C)c(-c3ccccc3)c2n1	94	1.1	102	-12	-9	-8
CCCC(=O)NC(c1ccc(OC)c(OC)c1)c1cc(Cl)c2cccnc2c1O (stereo unspecified)	nt	1	nt	-2	99*	0
COc1cc2oc3ccccc3c2cc1N(CC(=O)N(C)C)S(=O)(=O)c1ccc(C)cc1	96	1	89	6	66*	-1
CCN1C(=O)CC(N2CCN(c3ccc(C(=O)c4ccncc4)cc3)CC2)C1=O (stereo unspecified)	100	0.9	91	-6	73*	9
CC(=O)c1ccc(N2CCC(c3cc(-c4ccc(Cl)cc4Cl)n[nH]3)CC2)c([N+](=O)[O-])c1	35	1	28	48	16	2
Cc1c(CN2CCC(CO)(CCOc3ccccc3)CC2)[nH]c2c(Cl)cccc12	nt	1	nt	0	100*	-2
COCCNC(=O)c1c[nH]c2ccc(OC)cc2c1=O	107	1	101	-10	2	-5
SMILES	HCT116 PTEN-null	TNAP act hiacc	bCat KO growth	TNAP inh noacc	Lmaj promast	TNAP inh hi DEA
Cc1cc(Cl)ccc1Oc1ccccc1C(=O)CC#N	nt	1	nt	-8	18	0
OC(COc1ccc2c(c1)OCO2)CN1CCCC1 (stereo unspecified)	nt	1	nt	-18	2	-2
Cc1ccc(O)c(CP(=O)(c2ccccc2)c2ccccc2)c1	92	1.1	84	-11	84*	-8
COC(=O)c1ccc(CN2CCN(C3CCCCC3)C(CCO)C2)cc1 (stereo unspecified)	nt	1	nt	-6	54*	-1
CC1=Nn2c(nc(-c3ccccc3)c2-c2ccccc2)NC(=O)C1Br (stereo unspecified)	85	1	95	-6	-5	-4
CCOc1ccc(S(=O)(=O)N2CCN(Cc3ccccc3)CC2)c2cccnc12	84	1	83	-4	4	2
OC1CCCN(Cc2ccccc2)C1 (stereo unspecified)	102	1	100	-18	-2	-1
O=C(COc1ccccc1O)NNc1ccccc1	96	1	86	-19	74*	-5
CCOc1ccc(C2c3[nH]c4ccccc4c3CCN2C(=O)Cn2cncn2)cc1 (stereo unspecified)	nt	1.1	nt	-22	10	-8
Cc1cccc(CS(=O)(=O)Cc2ccc(C(=O)NCc3ccco3)o2)c1	99	1	97	-6	80*	-3
CC1=C(C(=O)Nc2ccccc2)C(c2ccncc2)C(C#N)=C(SCC(=O)Nc2ccccc2)N1 (stereo unspecified)	93	0.9	87	-1	99*	6
Cc1ncsc1C(=O)N1N=C2/C(=C/c3ccccc3)CCCC2C1c1ccccc1 (stereo unspecified)	39	1.1	44	3	99*	-7
COc1cccc(CNc2nc(-c3cccnc3)nc3ccccc23)c1	nt	1.1	nt	-13	76*	-6
CC(Oc1ccccc1)C(=O)NC1=NCCS1 (stereo unspecified)	nt	1	nt	-16	-6	0
COc1cccc(OC)c1C(=O)Nc1cccnc1	nt	1	nt	-20	-7	-4
COc1ccccc1N1CCN(c2nc(N)c(C#N)c(CC#N)c2C#N)CC1	79	1	77	8	1	-1
CCCC(c1nnnn1Cc1cccs1)N1CCN(c2nc3ccccc3s2)CC1 (stereo unspecified)	57	1	62	-8	97*	-3
CCOC(=O)C1(Cc2ccccc2)CCN(Cc2cn[nH]c2-c2ccccc2)CC1	nt	1	nt	5	33	-1
CCC(Oc1ccccc1)C(=O)Nc1ccsc1C(=O)OC (stereo unspecified)	84	1	75	-6	74*	-2
COc1ccc(-c2nnc(Nc3nc4c(OC)cccc4s3)o2)cc1	8	1.1	7	-2	79*	-7
CCCc1ccc(OCC(=O)Nc2cc(S(=O)(=O)CC)ccc2O)cc1	nt	1.1	nt	-6	-15	-8
CC1CCN(c2ccc(N3C(=O)C4CCCCC4C3=O)cc2[N+](=O)[O-])CC1 (stereo unspecified)	103	1	101	-5	-3	-1
O=C(Cc1ccccc1)NC(NCCc1ccccc1)C(Cl)(Cl)Cl (stereo unspecified)	79	1	79	1	98*	-1
Cc1nn(-c2ccccc2)c(Cl)c1C(=O)NCc1cccs1	88	1	90	1	-3	0
